Published values pooled from the literature.
RXFP3: Relaxin-3 receptor 1 (RXFP3, Homo sapiens, UniProt Q9NSD7)

Compound	target	test	setting	IC50 [nM]
CN1CCN(c2ccc(Nc3ncc4cc(C#N)c(=O)n(C5CCCC5)c4n3)cc2)CC1	Ephrin type-B receptor 2 (EPHB2, Homo sapiens, UniProt P29323)	enzyme activity, inhibitor	–	86.8
O=C(Nc1ccc(Br)cc1)N1CCC(n2c(=O)[nH]c3c(Br)cccc32)CC1	SMUG1 (Homo sapiens, UniProt Q53HV7)	enzyme activity, inhibitor	–	> 100000
COc1ccc2c(c1OCc1ccc(OC(F)(F)F)cc1)C[C@@H](C(=O)O)N(c1nc3ccc(F)cc3o1)C2	Type-1 angiotensin II receptor (AGTR1, Homo sapiens, UniProt P30556)	ligand displacement	–	> 10000
Cc1ccccc1-c1noc(-c2ccc(NC(=O)C3CC(=O)N(Cc4cccnc4)C3)cc2)n1 (centres unmarked)	RXFP3	cAMP, antagonist, TR-FRET	–	> 10000
COc1ccc(-c2coc3cc(O)c(CC=C(C)C)c(O)c3c2=O)c(O)c1	Beta-secretase 1 (BACE1, Homo sapiens, UniProt P56817)	enzyme activity, inhibitor	–	42000
C=CC(=O)Nc1cc(Nc2nccc(-c3cn(C4CC4)c4ccccc34)n2)c(OC)cc1N(C)CCN(C)C	Epidermal growth factor receptor (EGFR, Homo sapiens, UniProt P00533, D761Y)	enzyme activity, inhibitor, TR-FRET	–	0.84
COc1ccc2c(Oc3ccc4c(C(=O)Nc5ccccc5N)cccc4c3)ccnc2c1	Mitogen-activated protein kinase 8 (MAPK8, Homo sapiens, UniProt P45983)	enzyme activity, inhibitor	–	> 500
O=C(O)Cc1ccccc1Nc1c(Cl)cccc1Cl	Delta-aminolevulinic acid dehydratase (Homo sapiens, UniProt P13716, C162A/K59N)	enzyme activity, inhibitor, absorbance	pH 8, with preincubation	9000
[N-]=[N+]=N[C@H](CC(=O)NO)Cc1ccc(O)cc1	Endoplasmic reticulum aminopeptidase 2 (ERAP2, Homo sapiens, UniProt Q6P179)	enzyme activity, inhibitor, fluorescence	–	59000
C[C@]1(C(=O)[C@H](CC2CCCCC2)NC(=O)[C@@H]2COCCCCCC(=O)N3CCC[C@H]3C(=O)N2)CO1	Proteasome Macropain subunit MB1 (PSMB5, Homo sapiens, UniProt P28074)	enzyme activity, inhibitor, fluorescence	–	> 10000
CCn1ncc2c1-c1cnc(N)c(c1)O[C@H](C)c1cc(F)ccc1-c1nn(C)nc1C2	Muscle, skeletal receptor tyrosine-protein kinase (MUSK, Homo sapiens, UniProt O15146)	enzyme activity, inhibitor, radiometric	–	44
C=CC(=O)Nc1cc(Nc2nccc(Nc3cc(Cl)c(F)cc3C(C)(C)O)n2)c(OC)cc1N1CC[C@@H](N(C)C)C1	Proto-oncogene tyrosine-protein kinase ROS (ROS1, Homo sapiens, UniProt P08922)	enzyme activity, inhibitor	with preincubation	937
CC(=O)N[C@H]1CSSC[C@@H](C(=O)N[C@H](Cc2c[nH]c3ccccc23)C(N)=O)NC(=O)[C@H](Cc2ccccc2)NC(=O)[C@H](CCCNC(=N)N)NC1=O	Melanocortin receptor 3 (MC3R, Homo sapiens, UniProt P41968)	ligand displacement, radioligand	–	1500
CCOC(=O)c1nn(C(=O)c2cccc(C)c2)c2ccccc2c1=O	Neutrophil elastase (ELANE, Homo sapiens, UniProt P08246)	enzyme activity, inhibitor, fluorescence	–	210
O=C(Nc1ccn(Cc2ccc(O)cc2C(F)(F)F)n1)c1c(F)cccc1F	Transient receptor potential cation channel subfamily V member 4 (TRPV4, Homo sapiens, UniProt Q9HBA0)	ion current, inhibitor	–	> 10000
O=C(O)C1=CC(=C(c2ccc(O)c(C(=O)O)c2)c2ccc(O)c(C(=O)O)c2)C=CC1=O	DNA polymerase iota (Homo sapiens, UniProt Q9UNA4)	enzyme activity, inhibitor	–	99
O=C(Nc1ccc(-c2nc(-c3ccc(C(F)(F)F)cc3)no2)cc1)C1CC(=O)N(Cc2cccnc2)C1 (centres unmarked)	RXFP3	cAMP, antagonist, TR-FRET	–	2170
Cc1ncsc1-c1ccc(CNC(=O)[C@@H]2C[C@H](O)CN2C(=O)[C@@H](NC(=O)C2(F)CC2)C(C)(C)C)c(OCCc2ccc(CN3CCN(c4cc(-c5ccccc5O)nnc4N)CC3)cc2)c1	SWI/SNF-related matrix-associated actin-dependent regulator of chromatin subfamily A member 2, bromodomain (SMARCA2, Homo sapiens, UniProt P51531)	ligand displacement, TR-FRET	–	1300
CC(C)C[C@H](NC(=O)[C@H](Cc1ccccc1)NC(=O)[C@@H](N)Cc1ccc(O)cc1)C(=O)N[C@@H](Cc1ccccc1)C(=O)N[C@@H](CCCNC(=N)N)C(=O)N1CCC[C@H]1C(=O)N[C@@H](CCCNC(=N)N)C(=O)N[C@@H](CC(N)=O)C(N)=O	Neuromedin-U receptor 2 (Mus musculus, UniProt Q8BZ39)	ligand displacement, radioligand	cell membranes	0.09
C[C@@H]1COCCN1c1nc(-c2cnc(N)nc2C(F)F)nc(N2CCOCC2)n1	Serine/threonine-protein kinase mTOR (MTOR, Homo sapiens, UniProt P42345)	ligand displacement, TR-FRET	–	32.4
